The values that follow come from ChEMBL document CHEMBL1153847, “Synthesis and in vitro cytotoxic evaluation of novel 3,4,5-trimethoxyphenyl substituted beta-carboline derivatives” (Eur J Med Chem, 2009).

Assay type in all cases: functional, cell-based
The test system of test [1] is HepG2. Put plainly: Cytotoxicity against human HepG2 cells by MTT assay. In a few lines:
(§1)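 Cells grown in RPMI-1640 with 10% (v/v) fetal calf serum, penicillin and streptomycin, at 37 °C in humidified 5% CO2. Compounds dissolved as DMSO stocks, with final DMSO in the medium at 2% (v/v) or lower. Run in 96-well microtitre cultures with MTT staining, following a published procedure with slight modification.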

Test [2] deals with HeLa. The test is described as follows: Cytotoxicity against human HeLa cells by MTT assay. In a few lines:
as §1

The subject of test [3] is MCF7. The test is described as follows: Cytotoxicity against human MCF7 cells by MTT assay. In a few lines: as §1
A general note: Tetrazolium dyes change colour on reduction, which living cells bring about.

For test [4], the system named is BGC-823. Put plainly: Cytotoxicity against human BGC823 cells by MTT assay. The procedure, abridged: as §1
In test [5] the test system is Bel-7402. Put plainly: Cytotoxicity against human Bel7402 cells by MTT assay. In a few lines: as §1

By IC50 is commonly meant the point on the concentration scale where inhibition reaches its midpoint.

For the compound `CCn1c2ccccc2c2ccnc(-c3cc(OC)c(OC)c(OC)c3)c21`, the IC50 in test [1] was over 100 µM; in test [2], 50.9 µM; in test [3], 72.7 µM; in test [4], 35.2 µM; in test [5], 43.9 µM.
As for `COc1cc(-c2nccc3c4ccccc4n(C)c23)cc(OC)c1OC`, the IC50 in test [1] is 86.8 µM; in test [2] it was 71.8 µM; in test [3], 74.2 µM; in test [4], 43.2 µM; in test [5], 91.1 µM.
On to `COc1ccc2c(c1)[nH]c1c(C)nccc12` [HARMINE], for which the IC50 in test [1] worked out at 46 µM; in test [2], 60 µM; in test [3], 72 µM; in test [4], 68 µM; in test [5] it was 54 µM.
`CCOC(=O)c1cc2c([nH]c3ccccc32)c(-c2cc(OC)c(OC)c(OC)c2)n1`: the IC50 in test [1] is over 100 µM; in test [2], over 100 µM; in test [3], 92.3 µM; in test [4], 96.6 µM; in test [5], over 100 µM.
On to `CCCCn1c2ccccc2c2ccnc(-c3cc(OC)c(OC)c(OC)c3)c21`, for which the IC50 was 51.9 µM in test [1]; 44.2 µM in test [2]; 51.8 µM in test [3]; 27.5 µM in test [4]; 42.5 µM in test [5].
Turning to `CCCCn1c2ccccc2c2cc(C(=O)NCCO)nc(-c3cc(OC)c(OC)c(OC)c3)c21`, the half-inhibitory concentration (IC50) is 87.4 µM in test [1]; over 100 µM in test [2]; 31.6 µM in test [3]; 37.2 µM in test [4]; over 100 µM in test [5].
As to `CCCCn1c2ccccc2c2cc(C(=O)O)nc(-c3cc(OC)c(OC)c(OC)c3)c21`, the IC50 in test [1] was over 100 µM; in test [2], over 100 µM; in test [3] it was over 100 µM; in test [4], 51.1 µM; in test [5], over 100 µM.
As to `CCn1c2ccccc2c2cc(CO)nc(-c3cc(OC)c(OC)c(OC)c3)c21`, the IC50 in test [1], in test [2], in test [3], in test [4] and in test [5] was over 100 µM each time.
Turning to `CCCCn1c2ccccc2c2cc(C(=O)OCC)nc(-c3cc(OC)c(OC)c(OC)c3)c21`, the IC50 was over 100 µM in test [1]; over 100 µM in test [2]; 43.6 µM in test [3]; 27.3 µM in test [4]; over 100 µM in test [5].
In the case of `CCOC(=O)c1cc2c3ccccc3n(CC)c2c(-c2cc(OC)c(OC)c(OC)c2)n1`, the IC50 was over 100 µM in test [1]; over 100 µM in test [2]; over 100 µM in test [3]; 53.2 µM in test [4]; over 100 µM in test [5].
Regarding `CCn1c2ccccc2c2cc(C=O)nc(-c3cc(OC)c(OC)c(OC)c3)c21`, the IC50 in test [1], in test [2], in test [3], in test [4] and in test [5] was over 100 µM each time.
Take `CCn1c2ccccc2c2cc(C(=O)O)nc(-c3cc(OC)c(OC)c(OC)c3)c21`: the IC50 in test [1] was over 100 µM; in test [2] it was over 100 µM; in test [3] it was over 100 µM; in test [4], 66.5 µM; in test [5], 61.4 µM.
Turning to `CCn1c2ccccc2c2cc(C(=O)NCCO)nc(-c3cc(OC)c(OC)c(OC)c3)c21`, the IC50 was over 100 µM in test [1]; over 100 µM in test [2]; 53.8 µM in test [3]; 74.7 µM in test [4]; over 100 µM in test [5].
Regarding `COc1cc(-c2nccc3c2[nH]c2ccccc23)cc(OC)c1OC`, the IC50 in test [1] was 63.2 µM; in test [2], 19.6 µM; in test [3] it was 31.7 µM; in test [4] it was 43.1 µM; in test [5], 43.8 µM.
Turning to `COc1cc(-c2nc(C=O)cc3c4ccccc4n(C)c23)cc(OC)c1OC`, the IC50 in test [1], in test [2], in test [3], in test [4] and in test [5] was over 100 µM each time.
As to `CCOC(=O)c1cc2c3ccccc3n(CCCc3ccccc3)c2c(-c2cc(OC)c(OC)c(OC)c2)n1`, the IC50 in test [1] is over 100 µM; in test [2] it was over 100 µM; in test [3], over 100 µM; in test [4], 95.4 µM; in test [5] it was over 100 µM.
`COc1cc(-c2nc(C(=O)NCCO)cc3c4ccccc4n(C)c23)cc(OC)c1OC`: the IC50 in test [1] was over 100 µM; in test [2], over 100 µM; in test [3], 95.5 µM; in test [4], 90.9 µM; in test [5] it was over 100 µM.
With `COc1cc(-c2nc(CO)cc3c4ccccc4n(C)c23)cc(OC)c1OC`, the 50% inhibitory concentration (IC50) in test [1], in test [2], in test [3], in test [4] and in test [5] was over 100 µM throughout.
Regarding `COc1cc(-c2nc(C(=O)O)cc3c4ccccc4n(C)c23)cc(OC)c1OC`, the IC50 is over 100 µM in test [1]; over 100 µM in test [2]; over 100 µM in test [3]; 91.1 µM in test [4]; over 100 µM in test [5].
As for `CCOC(=O)c1cc2c3ccccc3n(C)c2c(-c2cc(OC)c(OC)c(OC)c2)n1`, the IC50 in test [1] was over 100 µM; in test [2], over 100 µM; in test [3], over 100 µM; in test [4], 56.6 µM; in test [5] it was over 100 µM.
Turning to `COc1cc(-c2nc(C=O)cc3c4ccccc4n(CCCc4ccccc4)c23)cc(OC)c1OC`, the IC50 in test [1], in test [2], in test [3], in test [4] and in test [5] was over 100 µM each time.
For the compound `CCCCn1c2ccccc2c2cc(C=O)nc(-c3cc(OC)c(OC)c(OC)c3)c21`, the IC50 in test [1], in test [2], in test [3], in test [4] and in test [5] was over 100 µM each time.
Regarding `COc1cc(-c2nc(CO)cc3c4ccccc4n(CCCc4ccccc4)c23)cc(OC)c1OC`, the IC50 in test [1], in test [2], in test [3], in test [4] and in test [5] was over 100 µM throughout.
In the case of `CCCCn1c2ccccc2c2cc(CO)nc(-c3cc(OC)c(OC)c(OC)c3)c21`, the IC50 in test [1], in test [2], in test [3], in test [4] and in test [5] was over 100 µM throughout.
